Test results taken from ChEMBL document CHEMBL3259728, “Design, synthesis and biological evaluation of some novel substituted quinazolines as antitumor agents” (2014).

Experiments:
Assay type in all cases: functional
U-251 [1] = assay: Growth inhibition of human U251 cells assessed as cell growth at 10^-4 M after 48 hrs by SRB assay; conditions: U-251, 48 h, read-out: Activity
K562 = assay: Growth inhibition of human K562 cells assessed as cell growth at 10^-4 M after 48 hrs by SRB assay; conditions: K562, 48 h, read-out: Activity
SK-MEL-28 [2] = assay: Growth inhibition of human SK-MEL-28 cells assessed as cell growth at 10^-8 M after 48 hrs by SRB assay; conditions: SK-MEL-28, 48 h, read-out: Activity
HT-29 = assay: Growth inhibition of human HT-29 cells assessed as cell growth at 10^-8 M after 48 hrs by SRB assay; conditions: HT-29, 48 h, read-out: Activity
HOP-62 = assay: Growth inhibition of human HOP62 cells assessed as cell growth at 10^-8 M after 48 hrs by SRB assay; conditions: HOP-62, 48 h, read-out: Activity
[3] = Growth inhibition of human RXF393 cells assessed as cell growth at 10^-5 M after 48 hrs by SRB assay; conditions: RXF 393, 48 h, read-out: Activity
[4] = Growth inhibition of human OVCAR8 cells assessed as cell growth at 10^-5 M after 48 hrs by SRB assay; conditions: OVCAR-8, 48 h, read-out: Activity
SNB-19 = assay: Growth inhibition of human SNB19 cells assessed as cell growth at 10^-5 M after 48 hrs by SRB assay; conditions: SNB-19, 48 h, read-out: Activity
CAKI-1 = assay: Growth inhibition of human CAKI-1 cells assessed as cell growth at 10^-6 M after 48 hrs by SRB assay; conditions: CAKI-1, 48 h, read-out: Activity
Procedure, shortened: (§1)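 Five-dose NCI panel protocol. Each dose (10^-4 to 10^-8 M, 10-fold steps) was given as 48 h continuous exposure, and protein was measured by SRB staining. Percentage growth at each level is [(Ti−Tz)/(C−Tz)]×100, where Tz is time-zero absorbance and C is untreated control.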

[5] = Growth inhibition of human LOXIMVI cells assessed as cell growth at 10^-5 M after 48 hrs by SRB assay; conditions: LOX IMVI, read-out: Activity
HCT-116 = assay: Growth inhibition of human HCT116 cells assessed as cell growth at 10^-6 M after 48 hrs by SRB assay; conditions: HCT-116, 48 h, read-out: Activity
DU-145 [6] = assay: Growth inhibition of human DU145 cells assessed as cell growth at 10^-7 M after 48 hrs by SRB assay; conditions: DU-145, 48 h, read-out: Activity
PC-3 = assay: Growth inhibition of human PC3 cells assessed as cell growth at 10^-8 M after 48 hrs by SRB assay; conditions: PC-3, 48 h, read-out: Activity
SF-295 = assay: Cytotoxicity against human SF295 cells after 48 hrs by SRB assay; conditions: SF-295, 48 h
Procedure, shortened: (§2)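 NCI 60-cell-line panel of human tumour lines from nine cancer types. Continuous 48 h exposure at five 10-fold dilutions from 10^-4 to 10^-8 M, with 5-FU as positive control. SRB protein stain read spectrophotometrically at time zero, untreated control and each concentration. GI50, TGI and LC50 were derived from the [(Ti−Tz)/(C−Tz)]×100 growth relations, and out-of-range values are given as > or < the tested limits.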

SW-620 = assay: Cytotoxicity against human SW620 cells after 48 hrs by SRB assay; conditions: SW-620, 48 h; procedure, shortened: as §2
[7] = Growth inhibition of human EKVX cells assessed as cell growth at 10^-8 M after 48 hrs by SRB assay; conditions: read-out: Activity
SN12C [8] = assay: Cytotoxicity against human SN12C cells after 48 hrs by SRB assay; procedure, shortened: as §2
MDA-MB-468 = assay: Growth inhibition of human MDA-MB-468 cells assessed as cell growth at 10^-7 M after 48 hrs by SRB assay; conditions: MDA-MB-468, 48 h, read-out: Activity
SN12C [9] = assay: Growth inhibition of human SN12C cells assessed as cell growth at 10^-7 M after 48 hrs by SRB assay; conditions: read-out: Activity
786-0 = assay: Growth inhibition of human 786-0 cells assessed as cell growth at 10^-7 M after 48 hrs by SRB assay; conditions: 786-0, 48 h, read-out: Activity; procedure, shortened: as §1
SK-OV-3 = assay: Growth inhibition of human SKOV3 cells assessed as cell growth at 10^-7 M after 48 hrs by SRB assay; conditions: SK-OV-3, 48 h, read-out: Activity
[10] = Growth inhibition of human UACC62 cells assessed as cell growth at 10^-7 M after 48 hrs by SRB assay; conditions: UACC-62, 48 h, read-out: Activity
SK-MEL-28 [11] = assay: Growth inhibition of human SK-MEL-28 cells assessed as cell growth at 10^-7 M after 48 hrs by SRB assay; conditions: SK-MEL-28, 48 h, read-out: Activity
M14 = assay: Growth inhibition of human M14 cells assessed as cell growth at 10^-7 M after 48 hrs by SRB assay; conditions: M14, 48 h, read-out: Activity
U-251 [12] = assay: Growth inhibition of human U251 cells assessed as cell growth at 10^-7 M after 48 hrs by SRB assay; conditions: U-251, 48 h, read-out: Activity
[13] = Growth inhibition of human Hs578T cells assessed as cell growth at 10^-8 M after 48 hrs by SRB assay; conditions: Hs-578T, read-out: Activity
COLO 205 = assay: Cytotoxicity against human COLO205 cells after 48 hrs by SRB assay; conditions: COLO 205, 48 h; procedure, shortened: as §2
NCI-H322M = assay: Cytotoxicity against human NCI-H322M cells after 48 hrs by SRB assay; procedure, shortened: as §2
MDA-MB-231 = assay: Growth inhibition of human MDA-MB-231 cells assessed as cell growth at 10^-4 M after 48 hrs by SRB assay; conditions: MDA-MB-231, 48 h, read-out: Activity
DU-145 [14] = assay: Growth inhibition of human DU145 cells assessed as cell growth at 10^-4 M after 48 hrs by SRB assay; conditions: DU-145, 48 h, read-out: Activity; procedure, shortened: as §1
[15] = read-out: LC50 (the source's name)
[16] = read-out: pLC50 (the source's name) (converted)

Q: Which results are given for `Cc1ccc(-c2nc3ccc(Cl)cc3c(=O)n2/N=C/c2ccccc2)cc1`?
A: growth at 100 µM (U-251 [1]): 7%; growth at 100 µM (K562): 59%; growth at 0.01 µM (SK-MEL-28 [2]): 102%; growth at 0.01 µM (HT-29): 100%; growth at 0.01 µM (HOP-62): 97%; growth at 10 µM [3]: 41%; growth at 10 µM [4]: 30%; growth at 10 µM (SNB-19): 34%; growth at 1 µM (CAKI-1): 77%; growth at 10 µM [5]: 63%; growth at 1 µM (HCT-116): 87%; growth at 0.1 µM (DU-145 [6]): 98%; growth at 0.01 µM (PC-3): 92%; GI50 (SF-295; read-out: GI50): 4.73 µM; CC50 (SF-295; [15]): > 100 µM; TGI (SF-295; read-out: TGI): > 100 µM; GI50 (SF-295; read-out: pGI50 (converted)): 4.79 µM; CC50 (SF-295; [16]): > 100 µM; TGI (SF-295; read-out: pTGI): > 100 µM; GI50 (SW-620; read-out: GI50): > 100 µM; CC50 (SW-620; [15]): > 100 µM; TGI (SW-620; read-out: TGI): > 100 µM; GI50 (SW-620; read-out: pGI50 (converted)): > 100 µM; CC50 (SW-620; [16]): > 100 µM; TGI (SW-620; read-out: pTGI): > 100 µM; growth at 0.01 µM [7]: 92%; GI50 (SN12C [8]; read-out: GI50): 11.8 µM; CC50 (SN12C [8]; [15]): > 100 µM; TGI (SN12C [8]; read-out: TGI): > 100 µM; GI50 (SN12C [8]; read-out: pGI50 (converted)): 11.7 µM; CC50 (SN12C [8]; [16]): > 100 µM; TGI (SN12C [8]; read-out: pTGI): > 100 µM; growth at 0.1 µM (MDA-MB-468): 93%; growth at 0.1 µM (SN12C [9]): 92%; growth at 0.1 µM (786-0): 93%; growth at 0.1 µM (SK-OV-3): 97%; growth at 0.1 µM [10]: 88%; growth at 0.1 µM (SK-MEL-28 [11]): 97%; growth at 0.1 µM (M14): 96%; growth at 0.1 µM (U-251 [12]): 99%; growth at 0.01 µM [13]: 87%; GI50 (COLO 205; read-out: GI50): 9 µM; LC50 (concentration killing 50% of cells) (COLO 205; read-out: LC50): > 100 µM; TGI (COLO 205; read-out: TGI): > 100 µM; GI50 (COLO 205; read-out: pGI50 (converted)): 8.91 µM; LC50 (concentration killing 50% of cells) (COLO 205; read-out: pLC50 (converted)): > 100 µM; TGI (COLO 205; read-out: pTGI): > 100 µM; GI50 (NCI-H322M; read-out: GI50): 17.4 µM; LC50 (NCI-H322M; read-out: LC50): > 100 µM; TGI (NCI-H322M; read-out: TGI): > 100 µM; GI50 (NCI-H322M; read-out: pGI50 (converted)): 17.4 µM; LC50 (NCI-H322M; read-out: pLC50 (converted)): > 100 µM; TGI (NCI-H322M; read-out: pTGI): > 100 µM; growth at 100 µM (MDA-MB-231): 16%; growth at 100 µM (DU-145 [14]): 49%
